Screening data: PubChem, Broad Institute
Most compounds without a hit are left out; they make up all but 2.6% or so of the library.
Ecoli rRNA inh = inhibitors of bacterial rRNA selective over humanized ribosomes | E. coli WT GFP vs humanized-ribosome RFP mutants, fluorescence, 24 h; active compounds read low; DMSO median 0, no signal -100 | GFP signal change (wild-type ribosome), % (no concentration beside the values) | 350,000 compounds, 1.6% hits | AID 720706;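 active = significant combined selectivity score with lowered wild-type GFP, culture density cut under 30%, mutant RFP and density less affected; inactive = any of these conditions unmet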
MLL AF4-AF9 inh = blocks AF4 peptide binding to human AF9; inhibition, % at 10 µM; 350,000 compounds, 0.47% hits; AID 651704; AlphaScreen, biotin-AF4 peptide binding to FLAG-AF9; P42568;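 active = every replicate reaching a set inhibition limit, whatever the replicate mean, cut at about 25% in these data; inconclusive = mean inhibition reaches that limit but some replicates miss it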
RAD54 branch = inhibitors of human RAD54 branch migration; Q92698; RAD54 Holliday junction branch migration, FAM/BHQ fluorescence; inhibition, % at 10.4 µM; 360,000 compounds, 0.14% hits; AID 602329;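 active = mean normalized replicate activity at least 40 and at least half of replicates scoring 40 or more; inconclusive = only one of the two criteria met; inactive = mean below 40 and under half of replicates reaching 40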;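 note: inhibitors cause a drop in the FAM fluorescence signal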
RAD52 inh = RAD52 (human) annealing inhibition; inhibition, % at 18.7 µM; AID 651710; recombinant RAD52 DNA annealing, FRET fluorescence; 360,000 compounds, 0.46% hits; P43351;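 active = every replicate showing at least 50% inhibition; inconclusive = mean inhibition at least 50% but not in every replicate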
Target sequence (P43351 whole entry, looked up): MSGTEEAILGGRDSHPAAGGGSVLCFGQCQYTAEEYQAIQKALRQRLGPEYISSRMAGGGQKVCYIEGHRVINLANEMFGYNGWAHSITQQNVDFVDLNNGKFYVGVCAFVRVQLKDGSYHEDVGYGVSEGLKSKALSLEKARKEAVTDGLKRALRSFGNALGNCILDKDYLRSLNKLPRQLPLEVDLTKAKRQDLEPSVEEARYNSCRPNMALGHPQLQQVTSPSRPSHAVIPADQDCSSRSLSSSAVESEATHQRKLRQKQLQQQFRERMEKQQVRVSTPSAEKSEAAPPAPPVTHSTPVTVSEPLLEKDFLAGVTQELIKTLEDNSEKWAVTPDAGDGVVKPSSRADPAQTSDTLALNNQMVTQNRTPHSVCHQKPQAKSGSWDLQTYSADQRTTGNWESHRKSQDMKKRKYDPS
E-sel inducer = induces E-selectin expression in human endothelial cells | P16581 | 260,000 compounds, 0.37% hits | activation, % at 7.58 µM | HUVEC E-selectin immunofluorescence imaging; normalized: neutral wells 0, TNF-alpha wells 100 | AID 686992;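 active = mean E-selectin-positive cell signal at least 10% of the positive control, reached in at least 60% of replicates, without over 20% cell loss; inconclusive = no rule given, readout overlaps actives, possibly toxicity-flagged; inactive = the rest, including those meeting only one limit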
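assay system = HUVEC, human umbilical vein endothelial cells | input = 3,000 HUVEC seeded per well | medium = EGM-2 growth medium on 0.1% gelatin-coated wells | dosing = one compound dose added by pin transfer | signal = immunofluorescence imaging | read-out basis = % PE-positive cells | control set = TNF-alpha, DMSO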
GSIS activator = GLuc luminescence reporter in INS-1E cells, primary screen for activators of glucose-dependent secretion of insulin; 370,000 compounds, 0.61% hits; INS-1E GLuc reporter insulin secretion, 2-3 h; AID 743287; activation, % at 16.6 µM;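 active = lowest replicate activation of at least 40%, so every replicate reaches that level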
AID977621 = growth inhibition of wild-type GFP E. coli, dose response, H69 mutant RFP, cherry-pick; shares compounds with Ecoli rRNA inh; E. coli wild-type GFP strain growth, fluorescence, 24 h; activity change, negative = inhibition at 50 µM; 1,900 tested, under 10 active; AID 977621;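 active = Wild-type ribosome reporter drop at least double the humanized mutant ribosome reporter drop, growth loss under a set limit; inconclusive = no clear call, values can overlap the other calls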;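 note: wild-type GFP and H69 mutant RFP strains grown together 50/50 in each well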
AID977628 = E. coli growth inhibition, wild-type GFP versus h24 humanized RFP strain, dose response, h24 mutant RFP vs wild-type GFP, cherry-pick; shares compounds with Ecoli rRNA inh; E. coli WT GFP strain growth, fluorescence, 24 h; activity change, negative = inhibition at 50 µM; 1,900 tested, under 10 active; AID 977628;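 active = compound lowering the normal-ribosome reporter at least twice as much as the humanized-ribosome reporter, growth loss under a set limit; inconclusive = no clear call, values can overlap the other calls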;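 note: wild-type GFP and h24 humanized RFP strains co-cultured 1 to 1 per well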
Numbers stand for hits; 0 = inactive; ? = inconclusive; - = no result given.

SMILES	Ecoli rRNA inh	MLL AF4-AF9 inh	RAD54 branch	RAD52 inh	E-sel inducer	GSIS activator	AID977621	AID977628
CO[C@@H]1CN(C)C(=O)c2ccc(NC(=O)C3CCCC3)cc2OC[C@H](C)N(CCC(F)(F)F)C[C@@H]1C	-	0	0	0	0	-	-	-
CN(Cc1ccc(F)cc1)C(=O)CN1CCN(S(=O)(=O)c2ccc3c(c2)OCCCO3)CC1	-17.6	0	0	0	0	0	-	?
Cc1c(CCOC(=O)c2ccc(Cl)cc2Cl)sc[n+]1CC(=O)c1ccccc1	0	0	-	0	0	0	-	-
CC(C)CC#Cc1cnc2c(c1)C(=O)N([C@H](C)CO)C[C@@H](C)[C@H](CN(C)S(C)(=O)=O)O2	0	0	0	0	0	0	-	-
CCOC(=O)c1ccc(NC(=S)Nc2ccc(C)cc2)cc1	0	0	0	0	-	0	-	-
NCCCC[C@H]1CN=C(N)N1CCc1cccc2ccccc12	0	0	0	0	-	0	-	-
COc1ccccc1CC(=O)NCCCc1ccccc1	-23.0	0	0	0	0	0	0	?
O=C(C1Cc2ccccc2CN1C(=O)c1ccccc1)N1CCN(c2ccccc2)CC1 (stereo unspecified)	-22.5	-	0	0	-	0	0	0
COc1ccc(-c2noc(=O)n2Cc2ccccc2Cl)cc1	-15.2	0	0	0	-	0	-	0
COc1ccc(NC(=O)Nc2cccc3c2O[C@H](CN(C)S(=O)(=O)c2ccc(C)cc2)[C@H](C)CN([C@@H](C)CO)C3=O)cc1	-19	0	0	0	0	0	-	?
C[C@@H]1CCCCO[C@@H](CN(C)Cc2ccc3c(c2)OCO3)[C@H](C)CN([C@@H](C)CO)C(=O)c2cc(N(C)C)ccc2O1	0	0	0	0	-	0	-	-
COC(=O)c1sccc1NC(=O)CC1C(=O)NCCN1C(=O)c1ccccc1 (stereo unspecified)	0	0	0	0	0	0	-	-
COc1cccc(NC(=O)N[C@H]2CC[C@H](CC(=O)NCc3ccccn3)O[C@H]2CO)c1	0	0	0	0	0	0	-	-
O=C1c2cccc(OCC(=O)N3CCCc4ccccc43)c2CCN1Cc1cccnc1	-26.4	0	-	0	-	0	0	-
CCCC(=O)N1CC2(C1)CN(Cc1ccncc1)[C@@H](CO)c1[nH]c3cc(OC)ccc3c12	0	-	-	-	-	0	-	-
CC(=O)Oc1ccc(N(c2ccccc2)S(=O)(=O)c2ccc(C)cc2)cc1	-24	0	0	0	0	0	-	0
COC(=O)C1=C(C)N(Cc2ccccc2)C(=NCc2cccc(C(F)(F)F)c2)N[C@H]1c1cccc(C(F)(F)F)c1	-	-	0	-	-	-	-	-
CCOc1cc(N2CCOCC2)c(OCC)cc1NC(=O)c1cc(S(=O)(=O)N2CCOCC2)ccc1Cl	0	0	0	0	-	0	-	-
COc1ccc(NC(=O)Nc2ccc3c(c2)C(=O)N([C@H](C)CO)C[C@H](C)[C@@H](CN(C)S(=O)(=O)c2ccc(F)cc2)OCCCC[C@H](C)O3)cc1	0	0	0	0	-	0	-	-
CN1CCN(C(=O)c2cc3nc(-c4ccco4)cc(C(F)(F)F)n3n2)CC1	-27.4	0	-	0	-	0	0	0
CCCN(Cc1ccco1)S(=O)(=O)c1ccc(OC)c(OC)c1	-20.1	0	-	0	0	0	0	0
COc1ccc(NC(=O)Nc2ccc3c(c2)C(=O)N([C@@H](C)CO)C[C@@H](C)[C@H](CN(C)Cc2ccccc2)OCCCC[C@@H](C)O3)cc1	0	0	0	0	0	0	-	-
COc1cccc(NC(=O)N(C)C[C@H]2Oc3ncc(C#Cc4cccnc4)cc3C(=O)N([C@H](C)CO)C[C@H]2C)c1	-39.0	0	0	0	-	0	0	0
CCOC(=O)C1(CCCc2ccccc2)CCN(C(=O)CCn2cncn2)CC1	-20.1	0	-	0	0	0	0	0
CCOC(=O)CSc1c(-c2ccccc2)c2cc(Cl)ccc2[nH]c1=O	0	0	0	0	0	0	-	-
CC(C)N1CC2(CC(c3ccccc3C(F)(F)F)=NO2)CN1C(=O)c1ccco1 (stereo unspecified)	-20	0	-	0	0	0	-	?
O=C(CCCOc1ccccc1)NCCc1nc2ccccc2[nH]1	-19	0	0	0	0	0	-	0
CCN1CCN(C(=S)Nc2ccsc2C(=O)OC)CC1	0	-	-	0	-	0	-	-
